The record followed here is ChEMBL document CHEMBL4196160, “Structure-Guided Design and Procognitive Assessment of a Potent and Selective Phosphodiesterase 2A Inhibitor” (ACS Med Chem Lett, 2018).

The nature of series [1]: Inhibition of rhesus monkey brain PDE2A3 expressed in human AD293 cells using FAM-labeled cAMP/cGMP as substrate incubated for 60 mins measured after 1 hr by IMAP based fluorescence polarization assay. (In fluorescence polarisation assays a small probe gives low polarisation when free and higher when bound to something large.)
Series [2] is described as follows: Selectivity ratio of IC50 for human GST-tagged PDE9A2 expressed in insect cells to IC50 for rhesus monkey brain PDE2A3 expressed in human AD293 cells.
A short description of series [3]: Selectivity ratio of IC50 for human GST-tagged PDE1A expressed in insect cells to IC50 for rhesus monkey brain PDE2A3 expressed in human AD293 cells.
Series [4] can be described thus: Selectivity ratio of IC50 for human GST-tagged PDE5A1 expressed in insect cells to IC50 for rhesus monkey brain PDE2A3 expressed in human AD293 cells.
A short description of series [5]: Selectivity ratio of IC50 for human GST-tagged PDE10A2 expressed in insect cells to IC50 for rhesus monkey brain PDE2A3 expressed in human AD293 cells.
Series [6] is described as follows: Selectivity ratio of IC50 for human GST-tagged PDE11A4 expressed in insect cells to IC50 for rhesus monkey brain PDE2A3 expressed in human AD293 cells.
Series [7] can be described thus: Selectivity ratio of IC50 for human GST-tagged PDE7A expressed in insect cells to IC50 for rhesus monkey brain PDE2A3 expressed in human AD293 cells.
The nature of series [8]: Lipophilicity, log D of the compound by HPLC method. It counts as physicochemical.
Series [9] is described as follows: Selectivity ratio of IC50 for human GST-tagged PDE4A1A expressed in insect cells to IC50 for rhesus monkey brain PDE2A3 expressed in human AD293 cells.
Series [10] is described as follows: Selectivity ratio of IC50 for human GST-tagged PDE6C expressed in insect cells to IC50 for rhesus monkey brain PDE2A3 expressed in human AD293 cells.
Series [11] can be described thus: Selectivity ratio of IC50 for human GST-tagged PDE3A expressed in insect cells to IC50 for rhesus monkey brain PDE2A3 expressed in human AD293 cells.
Series [12] can be described thus: Selectivity ratio of IC50 for human GST-tagged PDE8A1 expressed in insect cells to IC50 for rhesus monkey brain PDE2A3 expressed in human AD293 cells.
Series [13] is described as follows: Volume of distribution at steady state in rat. It is filed as ADME, organism-based. Particulars: in vivo, read-out: Vdss.
Series [14] relates to P-gp. The experiment in a line: Substrate activity at human P-gp assessed as efflux ratio. Particulars: not told. It counts as ADME.
Series [15] concerns P-gp. As to the kind of experiment: Substrate activity at P-gp (unknown origin) assessed as apparent permeability. It is filed as ADME. Particulars: human, not told.
Series [16] concerns Rattus norvegicus. As to the kind of experiment: Increase in cGMP levels in rat brain cytosolic fraction of cortical tissue at 3 to 30 mg/kg, po measured after 30 mins by ELISA. It counts as functional, organism-based. In a few lines:
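Rats dosed orally at 3, 10 or 30 mg/kg; brain tissue harvested 30 min after dosing and frozen; cortical cGMP measured and compared with controls.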

Series [17] can be described thus: Inhibition of CYP450 (unknown origin). It counts as ADME, Homo sapiens.
Series [18] can be described thus: Clearance in rhesus monkey. The following applies: in vivo. It counts as ADME, organism-based, Macaca mulatta.
Series [19] has as its system P-gp. As to the kind of experiment: Substrate activity at rat P-gp assessed as efflux ratio. It counts as ADME. The following applies: not told.
Series [20] in a line: Selectivity ratio of IC50 for human GST-tagged PDE2A1 expressed in insect cells to IC50 for rhesus monkey brain PDE2A3 expressed in human AD293 cells.
In series [21] the test system is Rattus norvegicus. As to the kind of experiment: Reversal of scopolamine-induced cognitive impairment in Wistar Hannover rat assessed as improvement in episodic memory at 0.1 to 1 mg/kg, po administered 30 mins prior to testing by novel object recognition test. It counts as functional, organism-based. In a few lines: (§1)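 Rats given vehicle or scopolamine, then exposed to two identical objects; one hour later exposed to one familiar and one novel object. Recognition memory scored as time spent exploring the novel versus the familiar object. Donepezil served as positive control.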

The nature of series [22]: Half life in rat. It is filed as ADME, organism-based. The following applies: in vivo.
Series [23] is described as follows: Clearance in rat. It counts as ADME, organism-based. The following applies: in vivo.
Series [24] is described as follows: Oral bioavailability in rhesus monkey. It is filed as ADME, organism-based, Macaca mulatta. Particulars: in vivo.
The nature of series [25]: Half life in rhesus monkey. It is filed as ADME, organism-based, Macaca mulatta. The following applies: in vivo.
Series [26] is described as follows: Oral bioavailability in rat. It counts as ADME, organism-based. Particulars: in vivo.
Series [27] is described as follows: Protein binding in rat plasma. It is filed as ADME, cell-free. Particulars: read-out: PPB (converted).
Series [28] is described as follows: Protein binding in rhesus monkey plasma. The following applies: read-out: PPB (converted). It is filed as ADME, cell-free, Macaca mulatta.
In series [29] the test system is Rhesus monkey. As to the kind of experiment: Reversal of scopolamine-induced cognitive impairment in rhesus monkey assessed increase in novel object retrieval administered orally 4 hrs prior to testing by novel object recognition test. It counts as functional, organism-based. Particulars: Macaca mulatta. The method, boiled down:
(§2)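 Rhesus monkeys impaired with scopolamine performed an object retrieval task. A food item was placed deep inside a clear box whose single open side was out of direct view. Each attempt was scored correct if the food was retrieved without touching a closed side. Read-out was percentage correct versus scopolamine alone, with donepezil as positive control.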

The nature of series [30]: Volume of distribution at steady state in rhesus monkey. It is filed as ADME, organism-based, Macaca mulatta. The following applies: in vivo, read-out: Vdss.
Series [31] is described as follows: Intrinsic clearance in human liver microsomes. It is filed as ADME, microsome. Particulars: read-out: CLH. In general terms: Liver microsomes are vesicles of endoplasmic reticulum, rich in cytochrome P450 enzymes.
In series [32] the test system is Rhesus monkey. The experiment in a line: Reversal of scopolamine-induced cognitive impairment in rhesus monkey assessed increase in novel object retrieval at 1 mg/kg administered orally 4 hrs prior to testing by novel object recognition test. It counts as functional, organism-based. Particulars: Macaca mulatta. In a few lines: as §2
Series [33] has as its system Rhesus monkey. The experiment in a line: Reversal of scopolamine-induced cognitive impairment in rhesus monkey assessed increase in novel object retrieval at 0.3 mg/kg by novel object recognition test. It counts as functional, organism-based. Particulars: Macaca mulatta. In a few lines:
as §2

The test system of series [34] is Rattus norvegicus. The experiment in a line: Reversal of scopolamine-induced cognitive impairment in Wistar Hannover rat assessed as improvement in episodic memory at 1.8 mg/kg, ip administered 30 mins prior to testing by novel object recognition test. It is filed as functional, organism-based. In a few lines: as §1

Activity calls are given as the source filed them. The rule behind the calls is not given here.

In the case of `Cc1nc2c(c(CO)nn2[C@H](c2ccc(C(F)(F)F)cc2)C(C)(C)C)c(=O)[nH]1`, in series [1], inhibition was half-maximal at 9 nM (IC50).
With `Cc1nc2c(c(C)nn2[C@@H](C)c2ccc(C(F)(F)F)cc2)c(=O)[nH]1`, the Ratio IC50 in series [2] was 4; in [3], 0 to 100; in series [4], 101 to 500; in series [5], 101 to 500; in series [6] it was 101 to 500; in [7], > 500. The Ratio IC50 in [9] was 101 to 500; in series [10], > 500; in series [11] it was 0 to 100; in series [12], > 500. Further, in [1], it took 23 nM to reach half-maximal inhibition (IC50). Further, the logD (as a rule, lipophilicity at a set pH, counting ionised and neutral species) in [8] is 2.7.
Consider `Cc1nc2c(c(CO)nn2[C@@H](C)c2ccc(C(F)(F)F)cc2)c(=O)[nH]1`, for which the Vd in series [13] was found to be 1.4 L/kg; in series [30], 0.88 L/kg. The efflux ratio (as a rule, a quotient of directional permeabilities that is used to spot active efflux) in the series on P-gp [14] is 1; in the series on P-gp [19], 3. The Ratio IC50 in series [2] is 315; in series [20], > 500; in [3], > 500; in series [4] it was > 500; in series [5], > 500; in series [6] it was > 500. For the same molecule, the Ratio IC50 in series [7], in series [9], in series [10], in series [11] and in series [12] was > 500 throughout. Also, the Papp – broadly, a coefficient for how fast a substance crosses the barrier – with P-gp [15] stood at 37 ×10⁻⁶ cm/s. For the same molecule, the result with Rattus norvegicus [16] and with Rattus norvegicus [21] was Active. Moreover, the IC50 – broadly, the concentration at which inhibition is half-maximal – in series [17] is > 50000 nM; in series [1], 2 nM. For the same molecule, the clearance – broadly, the rate of elimination divided by the concentration – in series [18] was 2 mL/min/kg; in [23], 5.6 mL/min/kg. Also, the half-life (as a rule, the time in which the quantity being followed falls by half) in series [22] was 2.9 h; in series [25], 5.2 h. Also, the bioavailability (commonly the share of a dose that reaches the circulation, judged against a reference dose that is usually intravenous) was found to be 100% in [24] and 84% in series [26]. Further, the results for the fraction unbound in series [27] and in series [28] were 0.15 and 0.1, respectively. The Activity entry in the series on Rhesus monkey [29] is “Dose-dependent effect”. The logD in series [8] was 2.2 to 2.7. In addition, the CLint scaled in series [31] was < 6.2 mL/min/kg. Moreover, the outcome with Rhesus monkey [32] was inactive.
The molecule `C[C@@H](c1ccc(C(F)(F)F)cc1)n1nc(CF)c2c(=O)[nH]c(O)nc21` displayed an IC50 in series [1] of 2 nM.
As to `Cc1nc2c(c(CO)nn2[C@H](C)c2ccc(C(F)(F)F)cc2)c(=O)[nH]1`, in series [1], the half-maximal inhibitory concentration (IC50) is 216 nM.
Consider `Cc1nc2c(c(CO)nn2[C@@H](C)c2ccc(C(F)(F)F)c(F)c2)c(=O)[nH]1`, for which the Ratio IC50 in [2] turned out to be 950. This molecule also returned an IC50 in series [1] of 1.3 nM.
Turning to `COc1cc2c(cc1OC)C(=O)C(CC1CCN(Cc3ccccc3)CC1)C2` (stereo not given), the result in the series on Rhesus monkey [33] and in the series on Rattus norvegicus [34] was Active.
Take `COc1ccc(Cc2nc3c(c(CO)nn3[C@@H](C)c3ccc(C(F)(F)F)cc3)c(=O)[nH]2)cc1OC`: the efflux ratio in the series on P-gp [14] was 11; in the series with P-gp [19], 35. This molecule also gave an IC50 in series [1] of 0.89 nM.
Take `C[C@@H](c1ccc(C(F)(F)F)cc1)n1nc(CC(F)(F)F)c2c(=O)[nH]c(O)nc21`: the efflux ratio in the series on P-gp [14] was determined as 4.8; in the series on P-gp [19], 19. Also, the Ratio IC50 in [2], in [20], in series [3], in series [4], in series [5] and in series [6] was > 12000 throughout. For the same molecule, the Ratio IC50 in series [7], in series [9], in series [10], in series [11] and in series [12] was > 12000 in each case. In addition, the midpoint of inhibition in series [1], the IC50, lay at 0.96 nM. The logD in series [8] amounted to 1.8.
Regarding `C[C@@H](c1ccc(C(F)(F)F)cc1)n1nc(CO)c2c(=O)[nH]c(O)nc21`, the efflux ratio with P-gp [14] was 0.32; in the series on P-gp [19], 0.38. Moreover, the Ratio IC50 is 1190 in [2]; > 1000 in series [20]; > 1000 in series [3]; > 1000 in series [4]; > 1000 in [5]; > 1000 in series [6]. The Ratio IC50 in series [7], in [9], in [10], in [11] and in series [12] was > 1000 throughout. In addition, in the series with P-gp [15], the apparent permeability coefficient (Papp) is 41 ×10⁻⁶ cm/s. In addition, it took 14 nM to reach half-maximal inhibition in series [1] (IC50). Further, the logD in series [8] is 1.1.
